Keap1-Nrf2 PPI: Keap1-Nrf2 protein-protein interaction inhibitors, primary screen, biochemical, fluorescence polarization, single point; Keap1 Kelch-Nrf2 peptide fluorescence polarization, 1536-well; Kelch-like ECH-associated protein 1 (Homo sapiens), Q14145; inhibition, % at 9.4 µM; hit rate 0.15% among 340,000; in the data active = inhibition above about 12%;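 also: human Keap1 Kelch domain with fluorescein labeled Nrf2 9mer peptide probe; 0% = neutral control wells and 100% = peptide positive control; higher means more block of Keap1 binding to Nrf2 peptide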
Target sequence (Q14145 whole entry, looked up, the tested form may be a part): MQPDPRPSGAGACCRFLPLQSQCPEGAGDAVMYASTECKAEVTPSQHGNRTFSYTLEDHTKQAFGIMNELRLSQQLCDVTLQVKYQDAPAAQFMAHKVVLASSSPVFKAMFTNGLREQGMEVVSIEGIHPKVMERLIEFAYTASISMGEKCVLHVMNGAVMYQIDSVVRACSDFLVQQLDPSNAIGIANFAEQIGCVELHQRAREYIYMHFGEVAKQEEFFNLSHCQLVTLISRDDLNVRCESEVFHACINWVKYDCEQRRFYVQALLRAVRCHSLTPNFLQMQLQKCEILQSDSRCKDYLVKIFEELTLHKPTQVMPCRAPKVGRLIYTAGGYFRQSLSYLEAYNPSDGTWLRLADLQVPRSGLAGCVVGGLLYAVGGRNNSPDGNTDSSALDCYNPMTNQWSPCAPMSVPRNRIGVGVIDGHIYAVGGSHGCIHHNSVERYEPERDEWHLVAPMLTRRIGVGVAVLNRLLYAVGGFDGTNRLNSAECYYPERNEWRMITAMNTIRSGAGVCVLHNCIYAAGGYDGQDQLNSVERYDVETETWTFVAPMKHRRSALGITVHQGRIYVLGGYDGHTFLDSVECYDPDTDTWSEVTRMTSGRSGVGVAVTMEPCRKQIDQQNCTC
LANA DNA inh: inhibitors of KSHV C-LANA binding to DNA, primary screen, biochemical, fluorescence polarization, FAM-LBS DNA, MBP-C-LANA, single point; inhibition, % at 9 µM; Kaposi's sarcoma herpesvirus LANA C-terminal domain (residues 932-1162) DNA binding; hit rate 0.078% among 340,000;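 active = highest replicate inhibition at or above 60% at 9 µM, even if other replicates fall short; inactive = all replicates below 60% inhibition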;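 also: 0% = neutral control wells and 100% = 4 µM acridine orange control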
RTF Ca sens inh: cardiac RTF calcium sensitivity inhibitors, primary screen, biochemical, IANBD-TnC fluorescence, EC70 calcium | Troponin I, cardiac muscle (Homo sapiens) + Troponin T, cardiac muscle (Homo sapiens) + … | IANBD-labeled cardiac RTF, Ca2+ fluorescence | inhibition, % at 7.15 µM | hit rate 0.12% among 340,000;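 active = inhibition above the mean inhibition of all tested compounds plus 3 SD, cut at about 17% in these data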;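 also: assay run at fixed EC70 calcium of 1.6 mM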
CAL PDZ FP-1: untagged CAL PDZ binding inhibitors, primary screen, biochemical, fluorescence polarization, HTS. hit rate 0.92% among 300,000. Golgi-associated PDZ and coiled-coil motif-containing protein (Homo sapiens), Q9HD26. inhibition, % at 24.9 µM. purified CAL PDZ, TMR-peptide fluorescence polarization, 1 h;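 active = mean inhibition of at least 30% with at least half of replicates also reaching 30%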;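 also: 0% = DMSO neutral control and 100% = excess unlabeled competitor peptide PRC23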
CAL PDZ FP-2: CAL PDZ peptide-binding inhibitors, primary screen, biochemical, fluorescence polarization, Cer-tagged CAL PDZ, HTS; Golgi-associated PDZ and coiled-coil motif-containing protein (Homo sapiens), Q9HD26; purified CAL PDZ, TMR-peptide fluorescence polarization, 1 h; inhibition, % at 20 µM; hit rate 0.02% among 330,000;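 active = highest replicate inhibition of at least 40%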;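 also: plate controls were DMSO neutral control wells for no effect and unlabeled competitor peptide control wells for full effect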
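Read-out basis: mP drop reported as inhibition | Assay system: Tagged CAL PDZ protein CerCALP, purified | Benchmarks: Unlabelled peptide for full inhibition, DMSO wells as neutral | Schedule: 1 h incubation at room temperature before polarization reading | Buffer or medium: Sodium phosphate/NaCl buffer pH 7.4 with TCEP, IgG, Thesit | Doses: Single point, 20 µM | Measured by: Fluorescence polarization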
cardiac RTF act: cardiac RTF calcium sensitivity activators, primary screen, biochemical, IANBD-TnC fluorescence, EC20 calcium. Troponin I, cardiac muscle (Homo sapiens) + Troponin T, cardiac muscle (Homo sapiens) + …. IANBD-labeled TnC RTF fluorescence at EC20 calcium; 0% EC20 calcium, 100% full calcium. activation, % at 7.2 µM. hit rate 0.24% among 340,000;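 active = activation above the mean over all tested compounds plus 3 SD, cut at about 30% in these data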;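 also: rise in fluorescence read as greater calcium sensitivity of cardiac thin filaments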
Keap1 Kelch bind: Keap1 Kelch domain binders by thermal stabilisation, dose response, biophysical, thermal shift, RT-PCR instrument, cherry-pick. shares compounds with Keap1-Nrf2 PPI. delta Tm; active compounds read high. max delta Tm, degrees C. hit rate 8% among 400. AID 651823, 2012; in the data active = max delta Tm above about 0.48 degrees C
Sypro dye melt: Sypro Orange dye melt without protein, dose response, artefact control for Keap1-Nrf2 interaction inhibitor project, biochemical, thermal shift counterscreen, cherry-pick. Sypro Orange dye-only thermal melt, no protein, delta Tm; top dose 26 µM. 140 tested, under 10 active. AID 651858, 2012. delta Tm, degrees C (no concentration beside the values). shares compounds with Keap1-Nrf2 PPI;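 active = at highest dose tested, delta Tm positive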
* marks the source's active call; other numbers are inactive results. This is a sample that favours compounds with a hit; in the whole collection about 1.3% have one here.

How did O=C(NC(C(=O)O)c1ccccc1)c1ccccc1 (centres undefined) do in these assays?
Keap1-Nrf2 PPI: 4; LANA DNA inh: 3; RTF Ca sens inh: 2; CAL PDZ FP-1: 0; CAL PDZ FP-2: -1; cardiac RTF act: 7

What do the screens show for `Nc1cccc(N2C(=O)c3cccc4c(N)ccc(c34)C2=O)c1`?
Keap1-Nrf2 PPI: 17*; LANA DNA inh: 88*; RTF Ca sens inh: -376; CAL PDZ FP-1: -1; CAL PDZ FP-2: -1; cardiac RTF act: 291*; Keap1 Kelch bind: 0.04

Results for CN(CC(=O)Nc1ccc(Cl)c(Cl)c1)C(=O)C1CCCC1 ?
Keap1-Nrf2 PPI: 0; LANA DNA inh: 0; RTF Ca sens inh: 0; CAL PDZ FP-1: 8; CAL PDZ FP-2: -1; cardiac RTF act: -2

Results for O=C(O)c1ccccc1SCCS(=O)(=O)c1ccc(Cl)cc1Cl ?
Keap1-Nrf2 PPI: -2; LANA DNA inh: -2; RTF Ca sens inh: -4; CAL PDZ FP-1: 2; CAL PDZ FP-2: 0; cardiac RTF act: 0

Results for COCCCN1C(=O)c2ccc(C(=O)Nc3ccc(C)cc3C)cc2C1=O ?
Keap1-Nrf2 PPI: 39*; LANA DNA inh: 2; RTF Ca sens inh: -8; CAL PDZ FP-1: -1; CAL PDZ FP-2: -3; cardiac RTF act: -6; Keap1 Kelch bind: -0.14

How did CCOC(=O)C1CCCN(C(=O)C2c3ccccc3Oc3ccccc32)C1 (centres undefined) do in these assays?
Keap1-Nrf2 PPI: 47*; LANA DNA inh: 119*; RTF Ca sens inh: -109; CAL PDZ FP-1: 2; CAL PDZ FP-2: 1; cardiac RTF act: 93*; Keap1 Kelch bind: -0.16; Sypro dye melt: -45

How did COc1ccc(OC)c(S(=O)(=O)Nc2ccc(F)cc2)c1 do in these assays?
Keap1-Nrf2 PPI: 12*; LANA DNA inh: 3; RTF Ca sens inh: -1; CAL PDZ FP-1: 1; CAL PDZ FP-2: -1; cardiac RTF act: -8; Keap1 Kelch bind: -0.08

What do the screens show for `Cn1c(=O)c(N)c2c3c(c(Br)ccc31)C(=O)c1ccccc1-2`?
Keap1-Nrf2 PPI: 31*; LANA DNA inh: 124*; RTF Ca sens inh: inactive; CAL PDZ FP-1: -7; CAL PDZ FP-2: 0; cardiac RTF act: active; Keap1 Kelch bind: 0.07

Results for COc1ccc(OC)c(C(=O)c2coc3ccc(O)c(CN(C)C)c23)c1 ?
Keap1-Nrf2 PPI: 19*; LANA DNA inh: 9; RTF Ca sens inh: -4; CAL PDZ FP-2: 1; cardiac RTF act: 1; Keap1 Kelch bind: -0.11

Results for CCCCNC(=O)CC1S/C(=N/N=C/c2ccc(OC)cc2)NC1=O (centres undefined) ?
Keap1-Nrf2 PPI: 0; LANA DNA inh: 2; RTF Ca sens inh: -9; CAL PDZ FP-1: 1; CAL PDZ FP-2: -1; cardiac RTF act: 3

How did O=C(O)c1cccc(N2C(=O)c3cccc4c(Cl)ccc(c34)C2=O)c1 do in these assays?
Keap1-Nrf2 PPI: -4; LANA DNA inh: 1; RTF Ca sens inh: 3; CAL PDZ FP-1: -3; CAL PDZ FP-2: -1; cardiac RTF act: -3

What do the screens show for `NC(=O)CC(NC(=O)Cc1cccc2ccccc12)c1ccc(NCc2ccccc2)c([N+](=O)[O-])c1` (centres undefined)?
Keap1-Nrf2 PPI: 22*; LANA DNA inh: 18; RTF Ca sens inh: 2; CAL PDZ FP-1: -6; CAL PDZ FP-2: 1; cardiac RTF act: -1; Keap1 Kelch bind: -0.11

How did CC(=O)Nc1ccc(NS(=O)(=O)c2ccc3c(c2)oc(=O)n3C)cc1 do in these assays?
Keap1-Nrf2 PPI: 19*; LANA DNA inh: 14; RTF Ca sens inh: -7; CAL PDZ FP-2: 0; cardiac RTF act: 4; Keap1 Kelch bind: -0.06

How did CNS(=O)(=O)c1ccc2c3c(cccc13)C(=O)N2C do in these assays?
Keap1-Nrf2 PPI: 32*; LANA DNA inh: 13; RTF Ca sens inh: -2; CAL PDZ FP-2: -2; cardiac RTF act: 5; Keap1 Kelch bind: -0.09

How did CCOC(=O)C1=C(COC(=O)c2cc(OC)c(OC)c(OC)c2)NC(=O)NC1C (centres undefined) do in these assays?
RTF Ca sens inh: 7; CAL PDZ FP-1: 1; CAL PDZ FP-2: -2; cardiac RTF act: 3

Results for CC(C)CCN1C(=O)c2cccc3c(N)ccc(c23)C1=O ?
Keap1-Nrf2 PPI: 71*; LANA DNA inh: 96*; RTF Ca sens inh: inactive; CAL PDZ FP-1: -1; CAL PDZ FP-2: 0; cardiac RTF act: 658*; Keap1 Kelch bind: 0.11

Results for CN(C)CCCN1C(=O)c2cccc3cccc(c23)C1=O ?
Keap1-Nrf2 PPI: -8; LANA DNA inh: -2; RTF Ca sens inh: -13; CAL PDZ FP-1: 0; CAL PDZ FP-2: 0; cardiac RTF act: -9

How did CC(OC(=O)c1ccc(=O)n(Cc2ccccc2)n1)C(=O)Nc1cccc(Cl)c1 (centres undefined) do in these assays?
Keap1-Nrf2 PPI: 3; LANA DNA inh: -1; RTF Ca sens inh: 2; CAL PDZ FP-1: 0; CAL PDZ FP-2: -3; cardiac RTF act: -13

Results for Cc1ccc(C(=O)/C=C/c2c[nH]c3ccccc23)cc1 ?
Keap1-Nrf2 PPI: -5; LANA DNA inh: -1; RTF Ca sens inh: -5; CAL PDZ FP-1: 0; CAL PDZ FP-2: 0; cardiac RTF act: 1

Results for O=C(Cn1ncc(Cl)c(Cl)c1=O)c1ccc(Cl)cc1 ?
Keap1-Nrf2 PPI: -5; LANA DNA inh: -2; RTF Ca sens inh: -3; CAL PDZ FP-1: -1; CAL PDZ FP-2: -1; cardiac RTF act: -1
